Here are results for one molecule from ChEMBL document CHEMBL2384933, “Vitexin inhibits inflammatory pain in mice by targeting TRPV1, oxidative stress, and cytokines” (J Nat Prod, 2013).

Activity calls are given as the source filed them.

In data set [1] the test system is Mus musculus. Briefly: Antinociceptive activity in Swiss mouse assessed as inhibition of acetic acid-induced writhing response at 0.3 mg/kg, ip administered 30 mins prior to acetic acid-challenge measured for 20 mins. Type of data set: functional, organism-based. The arrangement: dose 0.3 mg/kg. The gist of the method: (§1)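 Doses of 0.3–10 mg/kg given ip in saline 30 min before ip acetic acid (0.8% v/v in saline, 10 mL/kg). Cumulative abdominal writhing counted over 20 min and presented in 2-min intervals. Six mice per group; representative of two experiments.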
(An intraperitoneal irritant provokes the stretching counted in writhing tests.)

For data set [2], the system named is Mus musculus. Briefly: Antinociceptive activity in Swiss mouse assessed as inhibition of capsaicin-induced thermal hyperalgesia at 10 mg/kg, ip administered 30 mins prior to capsaicin-challenge measured after 1 to 3 hrs by hot plate test. In kind it is functional, organism-based. More on the design: dose 10 mg/kg. The gist of the method:
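Dosed at 10 mg/kg ip 30 min before intraplantar capsaicin (1.6 μg/paw). Mechanical hyperalgesia measured by electronic pressure-meter as Δ withdrawal threshold (g), average of three readings. Thermal hyperalgesia measured as hot-plate latency at 55 °C with a 30 s cutoff. Both read at 1, 3 and 5 h. Six mice per group.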

The test system of data set [3] is Mus musculus. Briefly: Antinociceptive activity in Swiss mouse assessed as inhibition of complete Freund's adjuvant-induced thermal hyperalgesia at 10 mg/kg, ip administered 24 hrs after complete Freund's adjuvant-challenge for seven days by hot plate test. In kind it is functional, organism-based. More on the design: dose 10 mg/kg. Summed up:
(§2)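 Treatment at 10 mg/kg ip given daily, starting 24 h after intraplantar CFA (10 μL/paw), for seven days. Electronic pressure-meter (Δ threshold, g) and hot plate (55 °C, 30 s cutoff) read every 24 h over days 1–8. Six mice per group.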
In general terms: Hot-plate and tail-flick tests time the reaction to a heat stimulus.

Data set [4] deals with Mus musculus. Briefly: Antiinflammatory activity in Swiss mouse assessed as inhibition of carrageenan-induced IL-6 production 10 mg/kg, ip administered 30 mins prior to carrageenan-challenge measured after 3 hrs by ELISA. In kind it is functional, organism-based. More on the design: dose 10 mg/kg. The following applies: at 10 mg/kg. The gist of the method: (§3)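 Compound given ip in saline 30 min before intraplantar carrageenan (300 μg/paw). Paw skin taken 3 h later and homogenized in 500 μL buffer with protease inhibitors. TNF-α, IL-1β, IL-6, IL-33 and IL-10 measured by ELISA, reported as pg/100 mg tissue. Saline-injected paws served as controls. Six mice per group; representative of two experiments.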
In general terms: ELISA stands for enzyme-linked immunosorbent assay.

Data set [5] has as its system Mus musculus. The data set is described as follows: Antinociceptive activity in Swiss mouse assessed as inhibition of capsaicin-induced paw flinching at 10 mg/kg, ip administered 30 mins prior to capsaicin-challenge measured after 5 mins. More on the design: dose 10 mg/kg. In kind it is functional, organism-based. Summed up:
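Pretreatment ip 30 min before intraplantar capsaicin (1.6 μg/paw), given after an adaptation period. Mice observed individually for 5 min afterwards. Total flinches and time spent licking the injected paw were scored. Six mice per group; representative of two experiments; one-way ANOVA with Tukey's test.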

The subject of data set [6] is Mus musculus. The data set is described as follows: Antinociceptive activity in ip dosed Swiss mouse assessed as inhibition of acetic acid-induced writhing response administered 30 mins prior to acetic acid-challenge measured for 20 mins. Type of data set: functional, organism-based. The gist of the method: as §1
For data set [7], the system named is Mus musculus. The data set is described as follows: Antinociceptive activity in Swiss mouse assessed as inhibition of carrageenan-induced mechanical hyperalgesia at 1 to 3 mg/kg, ip administered 30 mins prior to carrageenan-challenge measured after 3 hrs by electronic pressure-meter test. In kind it is functional, organism-based. Summed up: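 Doses of 1–10 mg/kg given ip 30 min before intraplantar carrageenan (300 μg/paw). Electronic pressure-meter applied to mice on a wire grid floor; paw withdrawal with flinching was the end point, and each value is the average of three readings. Result reported as Δ withdrawal threshold (g) from baseline at 1, 3 and 5 h. Six mice per group; two-way ANOVA.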

For data set [8], the system named is Mus musculus. Briefly: Antinociceptive activity in Swiss mouse assessed as inhibition of phenyl-p-benzoquinone-induced writhing response at 10 mg/kg, ip administered 30 mins prior to phenyl-p-benzoquinone-challenge measured for 20 mins. Type of data set: functional, organism-based. More on the design: dose 10 mg/kg. Summed up:
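Pretreatment ip 30 min before ip phenyl-p-benzoquinone (1890 μg/kg in 2% DMSO/saline). Cumulative writhing score counted over 20 min. Six mice per group; representative of two experiments.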

Data set [9] concerns Mus musculus. Briefly: Neurotoxicity in Swiss mouse assessed as change in motor response at 10 mg/kg, ip after 1.5 hrs by rotarod test (reference value: 180 seconds). In kind it is toxicity, organism-based. The arrangement: dose 10 mg/kg, route intraperitoneal. The settings on record: in vivo. Summed up:
(§4)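 Rota-rod with a 2.5 cm bar at 22 rpm. Mice pre-selected 24 h earlier by staying on the bar for two consecutive 180 s periods. Given 10 mg/kg ip (vehicle 2% DMSO in saline) and tested at 1.5, 3.5 and 5.5 h, with a 180 s cutoff. n = 6.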

In data set [10] the test system is Mus musculus. Briefly: Antinociceptive activity in Swiss mouse assessed as inhibition of formalin-induced paw flinching at 10 mg/kg, ip administered 30 mins prior to formalin-challenge measured after 30 mins. Type of data set: functional, organism-based. More on the design: dose 10 mg/kg. Summed up: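 Given ip 30 min before intraplantar formalin (25 μL of 1.5% in saline). Paw flinches and licking time recorded from 0 to 30 min in 5-min bins, covering the first (0–5 min) and second (10–30 min) phases. Six mice per group; representative of two experiments.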

Data set [11] deals with Mus musculus. The data set is described as follows: Antiinflammatory activity in Swiss mouse assessed as increase in carrageenan-induced IL-10 production 10 mg/kg, ip administered 30 mins prior to carrageenan-challenge measured after 3 hrs by ELISA. Type of data set: functional, organism-based. More on the design: dose 10 mg/kg. The gist of the method: as §3
Data set [12] deals with Mus musculus. The data set is described as follows: Antinociceptive activity in Swiss mouse assessed as inhibition of acetic acid-induced writhing response at 1 to 3 mg/kg, ip administered 30 mins prior to acetic acid-challenge measured for 20 mins. Type of data set: functional, organism-based. Summed up: as §1
Data set [13] relates to Mus musculus. Briefly: Hepatotoxicity in Swiss mouse assessed as change in plasma AST level at 10 mg/kg, ip for 7 days. In kind it is toxicity, organism-based. More on the design: dose 10 mg/kg, route intraperitoneal. The following applies: in vivo, 168 h. The gist of the method: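 Mice dosed daily ip at 10 mg/kg for 7 days; vehicle was saline or Tris/HCl pH 8.0. Plasma AST and ALT measured with a diagnostic kit.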

Data set [14] relates to Mus musculus. The data set is described as follows: Antinociceptive activity in Swiss mouse assessed as inhibition of acetic acid-induced writhing response at 10 mg/kg, ip administered 30 mins prior to acetic acid-challenge measured for 20 mins. Type of data set: functional, organism-based. The arrangement: dose 10 mg/kg. The gist of the method:
as §1

For data set [15], the system named is Mus musculus. The data set is described as follows: Antiinflammatory activity in Swiss mouse assessed as inhibition of carrageenan-induced IL-33 production 10 mg/kg, ip administered 30 mins prior to carrageenan-challenge measured after 3 hrs by ELISA. In kind it is functional, organism-based. More on the design: dose 10 mg/kg. The settings on record: at 10 mg/kg. Summed up: as §3

The test system of data set [16] is Mus musculus. The data set is described as follows: Antinociceptive activity in Swiss mouse assessed as inhibition of carrageenan-induced thermal hyperalgesia at 3 to 10 mg/kg, ip administered 30 mins prior to carrageenan-challenge measured after 1 to 5 hrs by hot plate test. Type of data set: functional, organism-based. The gist of the method: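 Doses of 1–10 mg/kg given ip 30 min before intraplantar carrageenan (300 μg/paw). Hot plate held at 55 °C; latency to jump or lick paws recorded at 1, 3 and 5 h, with a 30 s cutoff. Two baseline latencies taken at least 10 min apart. Six mice per group.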

Data set [17] relates to Mus musculus. Briefly: Neurotoxicity in Swiss mouse assessed as change in motor response at 10 mg/kg, ip after 5.5 hrs by rotarod test (reference value: 180 seconds). The arrangement: dose 10 mg/kg, route intraperitoneal. Type of data set: toxicity, organism-based. The settings on record: in vivo. The gist of the method:
as §4

The subject of data set [18] is Mus musculus. The data set is described as follows: Antinociceptive activity in Swiss mouse assessed as inhibition of complete Freund's adjuvant-induced mechanical hyperalgesia at 10 mg/kg, ip administered 24 hrs after complete Freund's adjuvant-challenge for seven days by electronic pressure-meter test. Type of data set: functional, organism-based. More on the design: dose 10 mg/kg. The gist of the method: as §2

On to `O=c1cc(-c2ccc(O)cc2)oc2c([C@@H]3O[C@H](CO)[C@@H](O)[C@H](O)[C@H]3O)c(O)cc(O)c12` [VITEXIN], for which the inhibition entry in data set [1], in data set [2], in [3], in data set [4], in data set [5] and in data set [7] was “Active” each time. Moreover, the inhibition result in data set [8], in [10], in data set [12], in [14], in data set [15] and in [16] was “Active” throughout. Moreover, the inhibition result in [18] is “Active”. The inhibition entry in data set [6] is “Dose-dependent effect”. The Time in [9] and in data set [17] was 180 s in each case. The result in data set [11] was Active. The Activity entry in [13] is listed as “Non-toxic”.
